Source: PubChem (several laboratories)
Only a selection was taken, and hits are over-represented in it overall.
tolC growth inh: E. coli tolC mutant growth inhibition | hit rate 2.2% among 65,000 | growth inhibition, % at 10 µM (by protocol) | E. coli BW25113 tolC mutant growth, OD615;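 active means growth inhibition at or above a cutoff equal to the mean over every tested compound plus 3 SD, cut at about 60% in these data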;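 further: growth measured after 20 h incubation at 37 °C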
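Signal: optical density read at 615 nm; Assay system: E. coli ΔtolC::kan strain BW25113; Times: 20 h incubation with compound, 37 °C; Dosing: 10 µM final, single dose.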
CD11b adhes enh: increases human CD11b/CD18 adhesion to fibrinogen; P05107+P11215; K562 CD11b/CD18 adhesion to fibrinogen, ATPlite luminescence; activation, % at 10 µM; hit rate 0.07% among 93,000; AID 1499;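 active means 10 µM primary screen giving 50% or more activity, confirmed by 40% or more on retest at that dose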
Target sequence (P05107 whole entry, looked up, other chains not shown): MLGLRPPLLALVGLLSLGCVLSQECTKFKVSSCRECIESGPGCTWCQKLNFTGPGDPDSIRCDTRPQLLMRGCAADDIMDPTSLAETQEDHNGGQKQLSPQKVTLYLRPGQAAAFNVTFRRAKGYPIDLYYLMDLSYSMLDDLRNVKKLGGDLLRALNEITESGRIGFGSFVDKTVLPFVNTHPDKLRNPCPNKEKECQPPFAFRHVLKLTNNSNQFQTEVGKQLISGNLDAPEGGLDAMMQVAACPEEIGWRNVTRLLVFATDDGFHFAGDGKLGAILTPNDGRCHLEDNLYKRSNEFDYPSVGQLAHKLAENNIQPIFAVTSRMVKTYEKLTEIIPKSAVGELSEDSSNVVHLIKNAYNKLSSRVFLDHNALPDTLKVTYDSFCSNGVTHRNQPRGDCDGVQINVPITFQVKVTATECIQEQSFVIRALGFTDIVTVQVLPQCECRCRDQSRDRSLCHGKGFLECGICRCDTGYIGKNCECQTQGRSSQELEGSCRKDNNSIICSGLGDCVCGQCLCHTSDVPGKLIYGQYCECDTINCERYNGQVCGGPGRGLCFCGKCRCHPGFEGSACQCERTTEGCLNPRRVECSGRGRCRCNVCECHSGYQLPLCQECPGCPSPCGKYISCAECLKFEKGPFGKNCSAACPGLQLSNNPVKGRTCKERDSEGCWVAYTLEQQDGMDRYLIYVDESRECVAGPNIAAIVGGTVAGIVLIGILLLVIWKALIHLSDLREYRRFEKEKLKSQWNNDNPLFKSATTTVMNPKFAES
Ecoli WT expand: blocks growth of wild type E. coli BW25113. hit rate 0.15% among 98,000. OD600 absorbance. AID 710. growth inhibition, % at 100 µM;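 active means growth inhibition above about 50% at one test dose, limit read from the data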;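 further: growth measured after 20 h incubation at 37 °C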
Mac1 fbg inh: CD11b/CD18-fibrinogen binding inhibition; K562 CD11b/CD18 adhesion to fibrinogen, ATPlite luminescence; Mn2+ added to activate the integrin; inhibition, % at 10 µM; hit rate 0.54% among 93,000;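 active means primary inhibition of 50% or more at 10 µM, then 40% or more on retest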
Numbers stand for hits; – = inactive; · = no result shown.

SMILES	tolC growth inh	CD11b adhes enh	Ecoli WT expand	Mac1 fbg inh
Cc1ccc(Cn2c(CN(C)Cc3ccccc3)nc3c2c(=O)n(C)c(=O)n3C)cc1	–	–	–	–
COc1ccc(-c2nnc(NC(=O)c3ccccc3C)o2)cc1	100	·	·	·
Cn1cc(SCC(=O)Nc2ccc3c(c2)OCCO3)c2ccccc21	·	–	–	–
CCn1c(CNc2ccccc2Cl)nnc1SCC(=O)OC1CCCCC1	73	–	–	–
COC(=O)c1c(NC(=O)Cc2cccs2)sc2c1CCCC2	69.9	–	–	–
O=C(CCc1ccc(Oc2cc([N+](=O)[O-])cc([N+](=O)[O-])c2)cc1)N1CCCCCC1	·	–	·	–
Cc1[nH]n(-c2cccc3ccccc23)c(=O)c1/C=N/c1sc2c(c1C#N)CCC2	·	–	–	100.3
CCCn1nnnc1NC(=O)CSc1ccc(Cl)cc1	75	–	–	–
COc1ccc(-c2nnc(NC(=O)C(C)C)o2)cc1	–	–	–	–
N#Cc1cn(CCOc2ccccc2F)c2ccccc12	74	–	–	–
C=CCNC(=O)/C(C#N)=C\c1cc(Cl)c(OCC)c(OC)c1	·	–	·	–
CCOC(=O)c1cccc(NC(=O)Nc2cc(OC)ccc2OC)c1	83	–	–	–
Cn1ncc2c(NNC(=O)c3ccc(Cl)cc3Cl)ncnc21	·	–	·	–
COc1ccc(-n2c(NC(=O)c3ccc(Br)o3)c(C#N)c3nc4ccccc4nc32)cc1	·	–	–	90.1
Cc1ccc(C(=O)Nc2nc(=O)n(C(=O)CC(C)C)s2)cc1	·	–	–	–
CCCc1cc(=O)[nH]c(/N=C(\N)Nc2ccccc2)n1	–	–	–	–
CC(Nc1ccc(Br)cn1)c1cc(Cl)ccc1O (stereo unspecified)	100	–	–	–
CN1CCN(C(=O)c2ccc(CSc3ccc(Cl)cc3)cc2)CC1	·	–	·	76
c1ccc(-c2cc3c(ccc4nonc43)nn2)cc1	–	–	–	–
CCOC(=O)N1CCN(c2nc(N(c3ccccc3)c3ccccc3)nc(-n3ccnc3)n2)CC1	66.3	·	·	·
C=C(C)COc1ccc(-c2nc(N)nc(C)c2Oc2ccccc2OC)c(O)c1	–	–	–	–
CCCCn1c(NC(=O)c2ccc(F)cc2)c(C#N)c2nc3ccccc3nc21	87.6	·	·	·
CCc1ccc(-c2cc(C(=O)Nn3cnnc3)c3ccccc3n2)cc1	·	–	–	77.9
COc1ccc(N2CCN(CC(=O)Nc3cc(C)on3)CC2)cc1	–	–	–	–
COc1ccc(S(=O)(=O)C(C#N)c2nc3ccccc3nc2N2CCC(C)CC2)cc1 (stereo unspecified)	–	–	·	–
SMILES	tolC growth inh	CD11b adhes enh	Ecoli WT expand	Mac1 fbg inh
Cc1ccc(C(=O)c2ccc([N+](=O)[O-])cc2)c(C)c1	·	–	–	–
CC1(C)Cc2c(cnn2-c2ccccc2)-c2c1c1ccccc1n2CC(O)CBr (stereo unspecified)	·	–	–	–
Cc1cccc(S(=O)(=O)C(C#N)c2nc3ccccc3nc2N2CCOCC2)c1 (stereo unspecified)	–	–	–	58
O=C(Nc1nnc(C(F)(F)F)s1)C1COc2ccccc2O1 (stereo unspecified)	·	–	–	84
C=CCOC(=O)C(C#N)c1nc2ccccc2nc1N1CCN(Cc2ccccc2)CC1 (stereo unspecified)	100	–	–	–
COc1cc2c(C(=O)N3CCN(c4cccc(Cl)c4)CC3)cn(CC(C)C)c(=O)c2cc1OC	·	–	–	–
O=C(Nc1ccc(Cl)c(Cl)c1)Nc1cc(C(=O)NC2CC2)ccc1Cl	·	–	·	–
CCn1c(CNc2cccc(Cl)c2)nnc1SCC(=O)OC1CCCCC1	60	–	–	–
Cc1cccc(C(=O)NNC2=C(C(=O)C(F)(F)F)CCC2)c1O	·	–	–	96
Cc1ccccc1S(=O)(=O)Cc1ccc(C(=O)N2CCN(c3cccc(C)c3C)CC2)o1	69.0	–	–	–
COc1ccc(OC)c(-n2c(SCC(=O)NCc3ccco3)nnc2-c2c[nH]c3ccccc23)c1	–	–	–	–
COc1ccc(OC)c(NC(=O)Nc2ccccc2C)c1	–	–	–	–
CCN(CC)c1ccc(C(=O)n2cnc3ccccc32)cc1	77.9	–	–	–
COc1ccc(-c2nnc3n2N=C(c2ccccc2)CS3)cc1OC	–	–	·	–
